Bioassay records: PubChem, several laboratories
Most compounds without a hit are left out; they make up all but 3.4% or so of the library.
IMP-1 inhibitor – inhibitors of Pseudomonas aeruginosa IMP-1 metallo-beta-lactamase. purified IMP-1, nitrocefin hydrolysis, epi-absorbance fluorescence. inhibition, % at 5.6 µM. 0.45% of 290,000 active. AID 1556;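 active = inhibition above the mean plus 3 SD of all compounds in the same screening run, cut at about 4.5% in these data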
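System: purified recombinant IMP-1 beta-lactamase. Medium: Zinc- and detergent-supplemented HEPES buffer, pH 7.1. Compound: one 5.6 µM dose […]. Schedule: 15 min preincubation plus 25 min reaction at 25 °C. Technique: Epi-absorbance fluorescence, 480 nm excitation, 530 nm emission.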
ANO1 block – blocks the mouse calcium-activated chloride channel TMEM16A. Q8BHY3. HEK293 TMEM16A/YFP iodide influx fluorescence, ionomycin. normalized B-score (activity score, 25-100; higher = stronger inhibition) at 10 µM. 1.2% of 310,000 active. AID 588511;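 active = ratio plate-corrected score three or more library SD toward inhibition, starting fluorescence score within five deviations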;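 note: score derived from kinetic fluorescence span divided by baseline fluorescence per well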
ANO1 activ – activators or potentiators of mouse TMEM16A chloride channel | HEK293 TMEM16A/YFP-H148Q/I152L, iodide quench fluorescence; stronger effect = lower value | 0.3% of 340,000 active | AID 623877 | Q8BHY3 | B-score at 10 µM;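 active = fluorescence-ratio B-score plate-corrected deviation score at least 3 library SD below zero, with starting fluorescence score within 5 deviations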;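 note: channel opened by trigger with iodide after compound preincubation; score built on the fluorescence ratio of max minus min over baseline; more negative score means more quench and so TMEM16A activation or potentiation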
VIM-2 inhibitor – inhibitors of Pseudomonas aeruginosa VIM-2 metallo-beta-lactamase | AID 1527 | 0.89% of 290,000 active | inhibition, % at 5.6 µM | purified VIM-2, nitrocefin hydrolysis, epi-absorbance fluorescence;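 active = inhibition above the mean of all tested compounds plus 3 SD, cutoff set per screening run, cut at about 7.5% in these data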;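 note: red hydrolysis product quenches plate fluorescence so inhibitors raise well fluorescence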
CHT PAM – human CHT allosteric activation; 0.49% of 310,000 active; B-score at 10 µM; Q9GZV3; CHT-expressing cells, membrane potential dye, choline EC20; stronger effect = higher value; LV-AA mutant CHT in HEK293 cells;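 active = initial fluorescence not abnormally high and integrated response B-score, plate-corrected, over 3 SD above library mean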
Target sequence (Q9GZV3 whole entry, looked up): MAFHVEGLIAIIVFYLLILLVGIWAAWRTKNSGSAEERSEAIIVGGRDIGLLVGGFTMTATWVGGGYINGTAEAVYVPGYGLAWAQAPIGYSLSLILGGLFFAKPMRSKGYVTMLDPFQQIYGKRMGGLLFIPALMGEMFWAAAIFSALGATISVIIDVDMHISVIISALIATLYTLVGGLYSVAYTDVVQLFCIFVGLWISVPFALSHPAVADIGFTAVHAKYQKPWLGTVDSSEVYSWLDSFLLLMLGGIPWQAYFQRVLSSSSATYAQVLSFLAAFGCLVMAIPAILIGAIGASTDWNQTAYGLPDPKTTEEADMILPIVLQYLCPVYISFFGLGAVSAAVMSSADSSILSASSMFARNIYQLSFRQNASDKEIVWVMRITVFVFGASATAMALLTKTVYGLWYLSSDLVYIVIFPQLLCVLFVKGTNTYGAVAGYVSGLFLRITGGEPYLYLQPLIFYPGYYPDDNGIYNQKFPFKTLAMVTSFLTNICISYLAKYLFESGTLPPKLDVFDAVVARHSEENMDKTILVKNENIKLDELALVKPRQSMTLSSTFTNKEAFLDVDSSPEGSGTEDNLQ
CHT block – human CHT choline transport inhibition; Q9GZV3; CHT-expressing cells, membrane potential dye, choline response; stronger effect = lower value; B-score at 10 µM; 0.86% of 310,000 active; AID 488975;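 active = B-score over 3 SD under the library average, and starting fluorescence ratio not unusually high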;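 note: choline stimulus applied at its EC90 after an EC20 pre-addition; B-score computed on integrated fluorescence ratio after choline addition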
CHT inh conf – confirmation of human choline transporter CHT inhibitors | CHT-expressing cells, choline membrane potential dye; LV-to-AA substituted CHT, HEK293 cells | CHT activity remaining % of control (stronger effect = lower value), % at 10 µM | 70% of 2,400 active | shares compounds with CHT block | AID 493221;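 active = choline transporter activity left, mean of duplicates at 10 µM, below buffer-only control mean minus 3 SD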;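 note: depolarization triggered by choline at its EC90 following an EC20 pre-addition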
HEK293 MPD ctr – counter-screen for CHT inhibitors: effect in parental HEK293 cells. shares compounds with CHT block. membrane potential dye, choline response; active = decrease or increase beyond buffer ±3SD. membrane potential ratio readout (active if shifted either direction beyond buffer ±3SD; no single direction) at 10 µM. 4% of 2,400 active. AID 493222;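 note: parental cells lack the transporter so any hit is non-specific; ratio is peak minus trough fluorescence over baseline after EC90 choline challenge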
Hits are given with their value; – = inactive; · = no result shown.

SMILES	IMP-1 inhibitor	ANO1 block	ANO1 activ	VIM-2 inhibitor	CHT PAM	CHT block	CHT inh conf	HEK293 MPD ctr
CC(C)(CNC(=O)c1ccccc1NS(C)(=O)=O)N1CCCCC1	–	–	–	–	–	–	·	·
S=c1nc(-c2cc(Cl)cc(Cl)c2)[nH][nH]1	–	–	–	–	–	-5.79	31.9%	–
CCCn1c(SCC(=O)NC2CCCCC2)nnc1C1CC1	–	–	–	–	–	–	·	·
Cc1nc2c(-c3ccccc3)c(C)nn2c(SCC(N)=O)c1Cc1ccccc1	–	–	–	–	–	–	·	·
Cc1cc2c(cc(C(=O)N3CCC(C(=O)NC4CCCC4)CC3)n2Cc2c(F)cccc2Cl)o1	·	–	–	·	–	-6.6	–	–
Oc1ccc(CN2CCCCC2)c2cccnc12	–	–	–	–	–	–	·	·
COc1ccc(C(=O)NCCCSC)cc1OC1CCN(C(C)C)CC1	–	–	–	–	–	-9.1	18%	–
COc1cc(C(=O)NC(=S)NNC(=O)[C@H]2C[C@@H]2c2ccccc2)cc(OC)c1OC	–	25	–	–	–	-5.9	48%	–
COc1cc(C)c(CN2CCN(C(C)C(=O)NC(C)c3ccccc3)CC2)cc1OC (configuration not stated)	–	–	–	–	–	–	·	·
CCOCCCNC(=O)c1cc2c(=O)n3cccc(C)c3nc2n1C	·	–	–	·	–	–	·	·
CC(C)NS(=O)(=O)c1ccc(CCC(=O)N2CCc3ccccc3C2)cc1	–	–	–	–	–	-5.1	46%	–
CCOC(=O)C1CCN(C2=C(NS(=O)(=O)c3ccc(Cl)cc3)C(=O)c3ccccc3C2=O)CC1	–	–	–	–	–	–	·	·
CCOC(=O)CSc1nc2sc3c(c2c(=O)n1-c1ccc(OCC)cc1)CCN(C)C3	–	–	–	–	–	–	·	·
[O-]C1=N[N+](=C(c2ccccc2)c2ccccc2)C1	·	·	–	·	·	·	·	·
CCOc1ccc(S(=O)(=O)Nc2cccc(C(=O)NCC(c3ccccc3)N(C)C)c2)cc1 (configuration not stated)	·	–	–	·	–	-7.64	16.2%	–
CC(Cc1ccc(Cl)cc1)N1CCC(n2nccc2NC(=O)C2CCCC2)CC1 (configuration not stated)	–	–	–	–	–	–	·	·
CCN(CC)CCNC(=S)Nc1ccc2nc(N3CCOCC3)cc(C)c2c1	–	–	–	–	–	–	·	·
Oc1ccc(-c2nc(-c3ccc(O)c(O)c3)cs2)cc1	–	–	–	–	–	-5	68%	–
Cc1noc(NC(=O)c2c(-c3c(Cl)cccc3Cl)noc2C)c1[N+](=O)[O-]	–	–	–	–	–	-6.09	47.8%	–
COc1cccc(C2/C(=C(\O)c3ccc4c(c3)OCCO4)C(=O)C(=O)N2c2nnc(C)s2)c1 (configuration not stated)	–	–	–	–	–	-5.7	–	–
CCOCCn1c(CN2CCN(c3ccc(F)cc3)CC2)nc2c1c(=O)n(C)c(=O)n2C	–	–	–	–	–	-17	10%	–
COc1ccccc1C(=O)NC(=O)CSc1nncn1C(C)C	·	–	–	·	–	–	·	·
O=C(NCc1ccc2c(c1)OCO2)c1ccc(COc2cc(Cl)ccc2Cl)o1	–	–	–	–	–	-5.1	–	–
CCn1c(SCc2nc(-c3ccccc3)no2)nnc1-c1cccs1	–	–	–	–	–	-5.49	47.0%	–
CN1C(=O)C(CC(=O)NCCc2ccccc2)N(NC(=O)c2ccc(Cl)cc2)C1=S (configuration not stated)	–	–	–	–	–	-12	–	–
SMILES	IMP-1 inhibitor	ANO1 block	ANO1 activ	VIM-2 inhibitor	CHT PAM	CHT block	CHT inh conf	HEK293 MPD ctr
COC(=O)c1ccc(/C(O)=C(\C#N)c2nc3ccccc3s2)cc1	–	25	–	–	–	-6.5	–	–
Cc1ccc(NC(=S)Nc2ccc3[nH]c(=O)[nH]c3c2)cc1C	–	–	–	–	–	-6.9	63%	–
Cc1cccc(C(=O)NNC2=C(C(=O)C(F)(F)F)CCC2)c1O	–	100	–	–	–	-7.94	37.1%	–
COc1ccc(C(=O)NC(C)Cc2cnccn2)cc1OC1CCN(C(C)C)CC1 (configuration not stated)	–	–	–	–	–	-7	28%	–
O=C(CN1c2cccc3cccc(c23)S1(=O)=O)N1CCN(c2ccccc2)CC1	·	·	–	·	·	·	·	·
CCN1CCN(C2=C(NS(=O)(=O)c3ccc(NC(C)=O)cc3)C(=O)c3ccccc3C2=O)CC1	–	–	–	–	–	–	·	·
Cc1cccc(C)c1NC(=O)N1CCC(n2cnc3ccccc32)CC1	–	–	–	–	–	–	·	·
CC1CC(C)CN(C(=O)COc2ccc([N+](=O)[O-])cc2Cl)C1 (configuration not stated)	–	–	–	–	–	-6.1	–	–
COc1ccc(-c2nnc(CSc3nc4ccccc4c(=O)n3CC3CCCO3)o2)cc1OC (configuration not stated)	–	–	–	–	–	-7.4	49.3%	–
O=C(CC1C(=O)NCCN1C(=O)Nc1ccccc1)Nc1cccc(Cl)c1 (configuration not stated)	–	–	–	–	–	–	·	·
COCCCNC(=S)N(Cc1ccccc1)Cc1ccccc1	–	–	–	–	–	–	·	·
Cn1c(-c2ccccc2O)cc2ccccc21	–	–	–	–	–	-8.06	50.6%	–
CC(C)=CCN1CCN(Cc2nc(-c3ccc(F)cc3)cs2)CC1CCO (configuration not stated)	–	–	–	–	–	-5.41	–	–
C/C(Cl)=C\Cn1c(O)c(N=O)c2ccccc21	–	–	–	–	–	-7.1	51%	–
Cc1nnc(NC(=O)CCn2c(=O)oc3ccccc32)s1	–	–	–	–	–	–	·	·
Cc1nc2ccccc2n1CSc1ccccc1	–	–	–	–	–	–	–	–
CC(=O)OCC1=C(C(=O)OC(C)(C)C)N2C(=O)[C@@H](NC(=O)Cc3ccccc3)[C@H]2SC1	·	·	–	·	·	·	·	·
O=C(c1ccccc1)N1CCN(C(=O)c2nn3c(C(F)(F)F)cc(-c4ccccc4)nc3c2Br)CC1	–	–	–	–	–	–	·	·
COc1ccc(CN(C(=O)c2ccc3c(c2)OCCO3)C(C(=O)NC2CCCCC2)c2ccc3ncccc3c2)cc1 (configuration not stated)	–	–	–	–	–	-9.2	16%	–
Cc1ccc(CSc2nnc(SCC(=O)N/N=C/c3ccc(C(=O)O)cc3)s2)cc1	–	–	–	–	–	-5	–	–
